# In the library only some 12% were active in any assay of this set; here they are far more common.
# Arbovirus anti = arbovirus infection inhibition | inhibition, % at 10 µM | arbovirus infection cell-based antiviral screen | 200,000 compounds, 0.37% hits; in the data active = inhibition above about 30%
# PKD1 inh = inhibitors of human PKD1 kinase | PKD1 kinase fluorescence polarization assay | inhibition, % (no concentration beside the values) | 200,000 compounds, 0.056% hits | AID 797
# Wee1 stabilizer = blocks degradation of human Wee1 kinase; P30291; HeLa Luc-Wee1K328M stability, luciferase luminescence; 100% = proteasome inhibitor MG132 effect; reporter increase, % at 5 µM; 220,000 compounds, 1.2% hits;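 active = activation above the mean of all tested compounds plus 3 SD, set per screening run, cut at about 8.8% in these data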;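 note: cells exposed to compound for 20 h before luminescence read; 0% = DMSO alone and 100% = MG132 at 30 µM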
# L major viab = inhibitors of Leishmania major promastigote growth; 200,000 compounds, 9% hits; inhibition, % at 10 µM; AID 1063; Leishmania major promastigotes, resazurin fluorescence viability;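 note: promastigotes grown with compound for 44 hours at 28 °C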
# Rad51 HR inh = Rad51 (human) homologous recombination inhibition | Q06609 | hRad51 DNA strand exchange, fluorescence dequenching | inhibition, % at 10 µM | 200,000 compounds, 0.085% hits;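 active = inhibition above 40% at the single screening dose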;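 note: 0% = DMSO control wells and 100% = blanks with heterologous ssDNA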
# Target sequence (Q06609 whole entry, looked up): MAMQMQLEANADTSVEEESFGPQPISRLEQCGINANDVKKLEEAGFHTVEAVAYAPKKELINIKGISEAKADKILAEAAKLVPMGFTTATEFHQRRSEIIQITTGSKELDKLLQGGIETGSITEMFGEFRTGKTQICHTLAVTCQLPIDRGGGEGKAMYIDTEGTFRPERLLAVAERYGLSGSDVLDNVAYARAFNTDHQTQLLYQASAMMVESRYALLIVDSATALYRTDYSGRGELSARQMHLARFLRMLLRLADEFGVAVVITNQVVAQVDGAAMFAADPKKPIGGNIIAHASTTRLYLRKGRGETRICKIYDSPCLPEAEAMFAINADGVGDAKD
#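 Read-out basis: percent inhibition relative to plate controls and blanks / Assay system: human Rad51 nucleoprotein filaments preassembled on unlabelled ssDNA / Timing: filaments 15 min 37 °C, then compound 30 min / Control set: per-plate controls and blanks / Technique: fluorescence dequenching at 485/520 nm / Compound: 10 µM final, single point / Also added: Fluorescein- and BHQ1-tagged 47-mer duplex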
# CHOP inhibitor = inhibitors of CHOP induction in ER stress response. CHO-K1 CHOP-promoter luciferase, tunicamycin-induced, 15-18 h. AID 2732. inhibition, % at 10 µM. 220,000 compounds, 3.8% hits;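 active = compounds that reduced the stress-induced luciferase reporter signal by more than about 70% of percent inhibition, limit read from the data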;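 note: 0% = tunicamycin plus vehicle and 100% = wells without tunicamycin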
# * hit, by the source's call; . = no result given. Cut-off read from the data, not from the text of the source, unless noted: active = inhibition above about 50%; inactive = the rest.
SMILES,Arbovirus anti,PKD1 inh,Wee1 stabilizer,L major viab,Rad51 HR inh,CHOP inhibitor
N#C/C(=C\c1ccc(-c2cccc([N+](=O)[O-])c2)o1)c1nnc(N2CCOCC2)n1-c1ccccc1,-12.0,-0.7,1.1,63.1*,-3.8,21.8
CC(N=C1NS(=O)(=O)c2ccccc21)C(=O)N1CCc2ccccc2C1 (stereo unspecified),-1.6,-5.3,0.4,1.1,0.1,15.4
Cc1ccc(C2=CC(c3ccccc3)n3ncnc3N2)cc1 (stereo unspecified),.,.,.,.,-6.5,.
Cn1cnnc1SCc1ccc(C(=O)N=Nc2c(O)n(Cc3ccc(Cl)cc3)c3ccccc23)cc1,-17.1,-9.4,-0.9,98.6*,-0.9,30.2
Cc1cc2ccccc2c(=O)n1CC(=O)NCC(=O)N1CCN(c2cccc(Cl)c2)CC1,-5.7,-7.6,7.9,-0.1,-4.5,89.2*
CN(/N=C/c1ccc(O)cc1O)c1nc(-c2ccccc2)cc(-c2ccccc2)n1,-35.9,-14.4,-1.4,63.9*,.,53.9
CCn1cc(C(=O)NNC(=O)c2ccc(Cl)cc2)c(=O)c2ccc(C)nc21,-1.5,0.6,4.5,10.7,13.1,12.0
CCN(CC)CC(O)COCCC12CC3CC(CC(C3)C1)C2 (stereo unspecified),-12.0,0.3,-0.7,93.5*,0.3,-16.4
Nc1ccc2c(c1)OC1(CCCC1)O2,-9.4,2.2,5.4,6.2,-13.8,28.3
Clc1ccc(CN=C2Nc3ccccc3CS2)cc1,-0.9,-5.4,8.8*,18.4,-1.0,65.4
O=C(Nc1nc(-c2ccccn2)cs1)C1CCCC1,-22.4,-6.2,0.0,78.8*,-2.6,-85.2
COc1ccc(CNC(=O)C(C)Cc2ccccc2)cc1O (stereo unspecified),-2.0,-1.6,-0.8,-6.0,10.3,-1.7
CSc1cccc(NC(=S)N2CCCN(Cc3cccc(Cl)c3)C2)c1,-33.5,-11.1,-3.3,90.0*,5.5,60.8
O=C(CN1CCN(c2ccc(Cl)cc2)CC1)Nc1ccc(F)cc1,9.6,-0.7,0.3,-1.2,-4.8,20.3
COc1ccc(C(=O)NC(=S)Nc2ccc([N+](=O)[O-])cc2C)cc1OC,10.5,0.9,-1.2,-4.7,7.7,79.2*
Clc1cccc(/C(Cc2nc3ccccc3[nH]2)=N\Nc2ccccc2)c1,-19.1,5.4,5.5,39.7,1.0,57.6
S=C(NC1CCCC1)NN1CCOCC1,5.0,5.6,-1.8,-7.1,-1.5,12.7
O=C(Cn1cnc2c(cnn2-c2ccccc2)c1=O)N1CCOCC1,1.6,0.4,-3.0,-8.2,2.0,15.2
C=CCNCCCCOc1ccc(OCc2ccccc2)cc1,-27.5,-12.4,4.4,99.1*,.,29.1
Cc1[nH]n(-c2ccccc2)c(=O)c1N=Nc1ccccc1,16.9,-7.5,-4.8,-3.0,-1.8,95.4*
Cc1cc(C)cc(C(=O)Nc2ccc(N3CCN(S(C)(=O)=O)CC3)cc2)c1,-11.1,5.8,-3.0,-1.1,-2.1,52.6
COc1cc(SC)ccc1C(=O)Nc1ncc(C)s1,22.4,4.0,-3.2,66.5*,-1.0,69.3
COc1cccc(CN2CCN(C3CCN(c4cccc(C)c4C)CC3)CC2CCO)c1 (stereo unspecified),-33.2,0.1,0.6,92.0*,7.8,32.9
O=S(=O)(NC1CCCCC1N1CCOCC1)c1ccc(Cl)cc1 (stereo unspecified),3.1,2.7,6.0,17.7,0.5,5.7
COc1cccc(/C=N/Nc2ncnc(Cl)c2N)c1O,-25.3,5.2,1.1,100.3*,-9.4,36.9
SMILES,Arbovirus anti,PKD1 inh,Wee1 stabilizer,L major viab,Rad51 HR inh,CHOP inhibitor
Cc1noc(NC(=O)c2c(-c3c(Cl)cccc3Cl)noc2C)c1[N+](=O)[O-],.,.,8.9*,.,-13.6,11.0
O=C(COc1ccc2ccccc2c1)Nc1nnc(-c2ccco2)s1,.,.,-0.6,.,5.8,72.0*
Cc1ccccc1Nc1nc(N)nc(COC(=O)C2CCCCC2)n1,6.5,-2.4,-0.3,0.5,12.2,2.0
O=S(=O)(c1ccc(Cl)c(Cl)c1)c1snnc1-c1ccccc1,-45.0,4.4,1.3,99.5*,7.2,54.1
O=C(c1ccc(N2CCC3(CC2)OCCO3)c([N+](=O)[O-])c1)N1CCOCC1,7.7,-1.8,-1.8,-4.4,6.0,11.5
C#CCOc1ccc(/C=C2\SC(=S)N(Cc3cccnc3)C2=O)cc1,0.5,-12.4,-3.2,1.3,.,-7.7
COC(=O)c1ccccc1NC(=O)c1sc(=S)n(C)c1N,-0.9,3.1,-0.5,5.9,2.0,82.5*
CSCCC(=O)Nc1nc(-c2ccccn2)cs1,9.7,-5.8,2.9,88.3*,2.6,-7.8
COc1ccc(/C=C/C(=O)c2ccccc2)cc1COc1ccccc1F,3.6,3.3,0.3,62.1*,-3.3,-15.8
